One compound from article PMC4303589 (Molecular and cellular biochemistry, 2014) can be followed below.

For this assay, the target named is T1, SvAS (fused anthranilate synthase, SvTrpEG) (Streptomyces venezuelae, UniProt O30589).
T1 sequence (O30589 1-623): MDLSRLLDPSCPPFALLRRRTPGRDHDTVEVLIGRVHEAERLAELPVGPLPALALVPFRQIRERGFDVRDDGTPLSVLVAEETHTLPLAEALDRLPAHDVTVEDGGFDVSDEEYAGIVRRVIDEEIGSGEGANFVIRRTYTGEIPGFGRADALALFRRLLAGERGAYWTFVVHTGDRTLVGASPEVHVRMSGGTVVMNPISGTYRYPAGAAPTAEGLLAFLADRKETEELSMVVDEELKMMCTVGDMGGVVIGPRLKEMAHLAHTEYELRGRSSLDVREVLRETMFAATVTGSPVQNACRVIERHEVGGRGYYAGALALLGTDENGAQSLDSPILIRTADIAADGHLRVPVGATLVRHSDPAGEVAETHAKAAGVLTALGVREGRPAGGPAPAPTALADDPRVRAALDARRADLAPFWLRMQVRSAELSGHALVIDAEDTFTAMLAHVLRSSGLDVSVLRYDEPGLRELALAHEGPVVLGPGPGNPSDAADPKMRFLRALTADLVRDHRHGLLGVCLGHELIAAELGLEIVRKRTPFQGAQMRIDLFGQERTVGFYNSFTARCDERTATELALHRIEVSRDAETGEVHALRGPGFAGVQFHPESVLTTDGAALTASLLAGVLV
Type of assay: biochemical. The essentials: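 His-tagged SvAS expressed in E. coli BL21(DE3)pLysS and purified on Ni-NTA. Assays at 30°C in 50 mM Tricine pH 7.5 with 12.5 mM MgCl2, 10 μg enzyme, 20 mM glutamine (saturating), 0.39–100 μM chorismate, and 2.5, 5, 10 or 20 μM test compound. Anthranilate fluorescence (ex 315/em 395 nm) converted via standard curve. Lineweaver-Burk plot assigned inhibition type; Ki from fit to that equation.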

SMILES strings stand for the structures.

`N[C@@H](Cc1c[nH]c2ccccc12)C(=O)O` [tryptophan]: the affinity corresponds to a Ki of 11.1 ± 0.1 µM.
